Measurements from ChEMBL document CHEMBL4411341, “Photoactivatable Prodrug of Doxazolidine Targeting Exosomes” (J Med Chem, 2019).
Non-standard residues stand in square brackets, D forms with d. Residues, ends and D or L forms follow the SMILES beside them. *: point of attachment. X1 = COc1cc(C(C)OC(=O)N2CO[C@@H]3[C@H](C)O[C@@H](O[C@H]4C[C@](O)(C(=O)CO)Cc5c(O)c6c(c(O)c54)C(=O)c4c(OC)cccc4C6=O)C[C@@H]32)c([N+](=O)[O-])cc1OCC(=O)NCCOCCOCCOCCn1nnc2c1-c1ccccc1CN(C(=O)CCNC(=O)CCN1C(=O)CC(*)C1=O)c1ccccc1-2; X2 = COc1cc(C(C)OC(=O)N[C@H]2C[C@H](O[C@H]3C[C@](O)(C(=O)CO)Cc4c(O)c5c(c(O)c43)C(=O)c3c(OC)cccc3C5=O)O[C@@H](C)[C@H]2O)c([N+](=O)[O-])cc1OCC(=O)NCCOCCOCCOCCn1nnc2c1-c1ccccc1CN(C(=O)CCNC(=O)CCN1C(=O)CC(*)C1=O)c1ccccc1-2; Mpa = O=C(O)CCS

What was measured:
[1] = Binding affinity to exosomes in human MDA-MB-231 cells assessed as co-localization of compound with exosomes on plasma membrane at 1 uM after 1 hr using Cy5-labeled peptides by Hoechst-staining based assay; format: ADME, Exosome; conditions: mda-mb-231, 1 h
[2] = Binding affinity to exosomes in human MDA-MB-231 cells assessed as co-localization of compound with exosomes out side nucleus area at 1 uM after 1 to 6 hrs using Cy5-labeled peptides by Hoechst-staining based assay; format: ADME, subcellular, Exosome; conditions: mda-mb-231, 1 µM
In short: (§1)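 Cy5-labeled L- or D-MARCKS-ED peptide (1 µM) was co-incubated with fluorescent dye-labeled exosomes on MDA-MB-231 cells for 6 h. Peptide and exosome signals were then examined by confocal microscopy, including higher-magnification 3D images, to assess co-localization relative to the nucleus.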

[3] = Binding affinity to exosomes in human MDA-MB-231 cells assessed as co-localization of compound with exosomes at 1 uM after 1 to 6 hrs using Cy5-labeled peptides by Hoechst-staining based assay; format: ADME, subcellular, Exosome; conditions: mda-mb-231, 1 µM; in short: as §1
[4] = Drug uptake in human MDA-MB-231 cells at 1 uM after 6 hrs by flow cytometry; format: ADME, cell-based; conditions: mda-mb-231, 6 h
In short: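 MDA-MB-231 cells incubated 6 h with 1 µM compound. Uptake read by flow cytometry, with fluorescence intensity normalized to untreated cells. Three biologically independent experiments; standard deviation of mean fluorescence intensity.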

[5] = test system: MDA-MB-231; assay: Growth inhibition of human MDA-MB-231 cells irradiated with UV light for 15 mins followed by 15 mins incubation and measured after 5 days by crystal violet-staining based assay; format: functional, cell-based; conditions: MDA-MB-231, light or radiation study
In short: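 MDA-MB-231 cells exposed to prodrug at various concentrations for 6 h in medium with 10% FBS, washed twice with PBS, then irradiated 15 min with UV black lamp (320-400 nm, max 350 nm, ~0.8 mW/cm2 at 12 cm). Held 15 min at room temperature, washed, refed, and grown until untreated cells reached 80% confluency or 5 days. Crystal violet read-out; IC50 from growth inhibition curves.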

[6] = Drug uptake in human MDA-MB-231 cells at 5 uM after 3 hrs by NucBlue live cell stain-based confocal microscopy; format: ADME; conditions: mda-mb-231, 3 h
In short: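 MDA-MB-231 cells exposed to 5 µM conjugate for 3 h, then imaged by confocal microscopy at 40x using anthracycline fluorescence; untreated cells imaged as reference.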

[7] = test system: MDA-MB-231; assay: Ratio of IC50 for human MDA-MB-231 cells in absence of irradiation to IC50 for human MDA-MB-231 cells in presence of irradiation
[8] = test system: MDA-MB-231; assay: Growth inhibition of human MDA-MB-231 cells measured after 5 days in absence of irradiation by crystal violet-staining based assay; format: cell-based; conditions: MDA-MB-231, 120 h
In short: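 MDA-MB-231 cells given prodrug at various concentrations for 6 h in medium with 10% FBS, washed twice with PBS. Plate wrapped in aluminum foil to exclude ambient UV, no irradiation. Cells then washed, refed, and grown until untreated cells reached 80% confluency or 5 days. Cell density read by crystal violet staining; IC50 from growth inhibition curves.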

[9] = test system: MDA-MB-231; assay: Cytotoxicity against human MDA-MB-231 cells at 10 uM after 6 hrs by NucBlue live cell stain-based confocal microscopy; conditions: mda-mb-231, 6 h
[10] = Induction of exosomes-mediated drug uptake in human […] cells at 1 uM after 6 hrs in presence of cellmask orange-labeled exosomes by Cy5 channel-based assay; conditions: mda-mb-231, 6 h; in short: as §1
[11] = Drug uptake in human HMEC cells at 1 uM after 1 to 6 hrs using Cy5-labeled peptides by confocal microscopy
[12] = Induction of exosomes-mediated drug uptake in human […] cells at 1 uM after 6 hrs in presence of cellmask orange-labeled exosomes by tritc channel based assay; conditions: mda-mb-231, 6 h; in short: as §1
[13] = Drug uptake in human MDA-MB-231 cells at 1 uM after 1 to 6 hrs using Cy5-labeled peptides by confocal microscopy; conditions: mda-mb-231, 1 µM

Compound	Drug uptake [4]	IC50 [5]	Ratio IC50 [7]	IC50 [8]	Drug uptake [11]	Drug uptake [13]	other results
CC(C)C[C@H](NC(=O)[C@H](CCCCN)NC(=O)[C@H](Cc1ccccc1)NC(=O)[C@H](CO)NC(=O)[C@H](CCCCN)NC(=O)[C@H](CCCCN)NC(=O)[C@H](Cc1ccccc1)NC(=O)[C@H](CO)NC(=O)[C@H](Cc1ccccc1)NC(=O)[C@H](CCCNC(=N)N)NC(=O)[C@H](CCCCN)NC(=O)[C@H](CCCCN)NC(=O)[C@H](CCCCN)NC(=O)[C@H](CCCCN)NC(=O)[C@@H](N)CCCCN)C(=O)N[C@@H](CO)C(=O)NCC(=O)N[C@@H](Cc1ccccc1)C(=O)N[C@@H](CO)C(=O)N[C@@H](Cc1ccccc1)C(=O)N[C@@H](CCCCN)C(=O)N[C@@H](CCCCN)C(=O)N[C@@H](CC(N)=O)C(=O)N[C@@H](CCCCN)C(=O)N[C@@H](CCCCN)C(N)=O	–	–	–	–	–	–	Activity [1]: Active; Activity [2]: Active; Activity [3]: Active
COc1cc(C(C)OC(=O)N2CO[C@@H]3[C@H](C)O[C@@H](O[C@H]4C[C@](O)(C(=O)CO)Cc5c(O)c6c(c(O)c54)C(=O)c4c(OC)cccc4C6=O)C[C@@H]32)c([N+](=O)[O-])cc1OCC(=O)NCCOCCOCCOCCn1nnc2c1-c1ccccc1CN(C(=O)CCNC(=O)CCN1C(=O)CC(SCCC(=O)N[C@H](CCCCN)C(=O)N[C@H](CCCCN)C(=O)N[C@H](CCCCN)C(=O)N[C@H](CCCCN)C(=O)N[C@H](CCCCN)C(=O)N[C@H](CCCNC(=N)N)C(=O)N[C@H](Cc3ccccc3)C(=O)N[C@H](CO)C(=O)N[C@H](Cc3ccccc3)C(=O)N[C@H](CCCCN)C(=O)N[C@H](CCCCN)C(=O)N[C@H](CO)C(=O)N[C@H](Cc3ccccc3)C(=O)N[C@H](CCCCN)C(=O)N[C@H](CC(C)C)C(=O)N[C@H](CO)C(=O)NCC(=O)N[C@H](Cc3ccccc3)C(=O)N[C@H](CO)C(=O)N[C@H](Cc3ccccc3)C(=O)N[C@H](CCCCN)C(=O)N[C@H](CCCCN)C(=O)N[C@H](CC(N)=O)C(=O)N[C@H](CCCCN)C(=O)N[C@H](CCCCN)C(N)=O)C1=O)c1ccccc1-2 (stereo partly specified)	Active	42 nM	130	2000 nM	–	–	Drug uptake [6]: Active; Activity [9]: Toxic
COc1cc(C(C)OC(=O)N2CO[C@@H]3[C@H](C)O[C@@H](O[C@H]4C[C@](O)(C(=O)CO)Cc5c(O)c6c(c(O)c54)C(=O)c4c(OC)cccc4C6=O)C[C@@H]32)c([N+](=O)[O-])cc1OCC(=O)NCCOCCOCCOCCn1nnc2c1-c1ccccc1CN(C(=O)CCNC(=O)CCN1C(=O)CC(SCCC(=O)N[C@@H](CCCCN)C(=O)N[C@@H](CCCCN)C(=O)N[C@@H](CCCCN)C(=O)N[C@@H](CCCCN)C(=O)N[C@@H](CCCCN)C(=O)N[C@@H](CCCNC(=N)N)C(=O)N[C@@H](Cc3ccccc3)C(=O)N[C@@H](CO)C(=O)N[C@@H](Cc3ccccc3)C(=O)N[C@@H](CCCCN)C(=O)N[C@@H](CCCCN)C(=O)N[C@@H](CO)C(=O)N[C@@H](Cc3ccccc3)C(=O)N[C@@H](CCCCN)C(=O)N[C@@H](CC(C)C)C(=O)N[C@@H](CO)C(=O)NCC(=O)N[C@@H](Cc3ccccc3)C(=O)N[C@@H](CO)C(=O)N[C@@H](Cc3ccccc3)C(=O)N[C@@H](CCCCN)C(=O)N[C@@H](CCCCN)C(=O)N[C@@H](CC(N)=O)C(=O)N[C@@H](CCCCN)C(=O)N[C@@H](CCCCN)C(N)=O)C1=O)c1ccccc1-2 (stereo partly specified)	Active	15 nM	170	2500 nM	–	–	Drug uptake [6]: Active; Activity [9]: Toxic
CC(C)C[C@@H](NC(=O)[C@@H](CCCCN)NC(=O)[C@@H](Cc1ccccc1)NC(=O)[C@@H](CO)NC(=O)[C@@H](CCCCN)NC(=O)[C@@H](CCCCN)NC(=O)[C@@H](Cc1ccccc1)NC(=O)[C@@H](CO)NC(=O)[C@@H](Cc1ccccc1)NC(=O)[C@@H](CCCNC(=N)N)NC(=O)[C@@H](CCCCN)NC(=O)[C@@H](CCCCN)NC(=O)[C@@H](CCCCN)NC(=O)[C@@H](CCCCN)NC(=O)[C@H](N)CCCCN)C(=O)N[C@H](CO)C(=O)NCC(=O)N[C@H](Cc1ccccc1)C(=O)N[C@H](CO)C(=O)N[C@H](Cc1ccccc1)C(=O)N[C@H](CCCCN)C(=O)N[C@H](CCCCN)C(=O)N[C@H](CC(N)=O)C(=O)N[C@H](CCCCN)C(=O)N[C@H](CCCCN)C(N)=O	–	–	–	–	Active	Active	Activity [1]: Active; Activity [2]: Active; Drug uptake [10]: Active; Drug uptake [12]: Active; Activity [3]: Active
CC[C@H](C)[C@H](NC(=O)[C@H](CCCCN)NC(=O)[C@H](CC(=O)O)NC(=O)[C@H](Cc1ccc(O)cc1)NC(=O)[C@H](CC(=O)O)NC(=O)CNC(=O)CNC(=O)CCSC1CC(=O)N(CCC(=O)NCCC(=O)N2Cc3ccccc3-c3c(nnn3CCOCCOCCOCCNC(=O)COc3cc([N+](=O)[O-])c(C(C)OC(=O)N4CO[C@@H]5[C@H](C)O[C@@H](O[C@H]6C[C@](O)(C(=O)CO)Cc7c(O)c8c(c(O)c76)C(=O)c6c(OC)cccc6C8=O)C[C@@H]54)cc3OC)-c3ccccc32)C1=O)C(=O)NCC(=O)N[C@@H](CCCCN)C(=O)N[C@@H](CC(N)=O)C(=O)N[C@@H](CC(=O)O)C(=O)N[C@@H](C)C(N)=O (stereo partly specified) ([Mpa](X1)GGDYDKIGKNDA-NH2)	Not Active	1300 nM	8.5	11000 nM	–	–	–
COc1cc(C(C)OC(=O)N[C@H]2C[C@H](O[C@H]3C[C@](O)(C(=O)CO)Cc4c(O)c5c(c(O)c43)C(=O)c3c(OC)cccc3C5=O)O[C@@H](C)[C@H]2O)c([N+](=O)[O-])cc1OCC(=O)NCCOCCOCCOCCn1nnc2c1-c1ccccc1CN(C(=O)CCNC(=O)CCN1C(=O)CC(SCCC(=O)N[C@@H](CCCCN)C(=O)N[C@@H](CCCCN)C(=O)N[C@@H](CCCCN)C(=O)N[C@@H](CCCCN)C(=O)N[C@@H](CCCCN)C(=O)N[C@@H](CCCNC(=N)N)C(=O)N[C@@H](Cc3ccccc3)C(=O)N[C@@H](CO)C(=O)N[C@@H](Cc3ccccc3)C(=O)N[C@@H](CCCCN)C(=O)N[C@@H](CCCCN)C(=O)N[C@@H](CO)C(=O)N[C@@H](Cc3ccccc3)C(=O)N[C@@H](CCCCN)C(=O)N[C@@H](CC(C)C)C(=O)N[C@@H](CO)C(=O)NCC(=O)N[C@@H](Cc3ccccc3)C(=O)N[C@@H](CO)C(=O)N[C@@H](Cc3ccccc3)C(=O)N[C@@H](CCCCN)C(=O)N[C@@H](CCCCN)C(=O)N[C@@H](CC(N)=O)C(=O)N[C@@H](CCCCN)C(=O)N[C@@H](CCCCN)C(N)=O)C1=O)c1ccccc1-2 (stereo partly specified) ([Mpa](X2)KKKKKRFSFKKSFKLSGFSFKKNKK-NH2)	Active	1200 nM	5.4	6500 nM	–	–	–
H-DDDDDRASADDSADLSGASADDDDD-OH	–	–	–	–	Not Active	Not Active	–
H-GGDYDKIGKNDA-OH	–	–	–	–	Not Active	Not Active	–
H-KKKGKKNSSKKFFFFSKFKLSRKKK-NH2	–	–	–	–	Active	Active	–
